{"data": "Experimental data collected from several papers", "UGT2B7": "UDP-glucuronosyltransferase 2B7 (UGT2B7, Homo sapiens, UniProt P16662)", "KCNH2": "Voltage-gated inwardly rectifying potassium channel KCNH2 (KCNH2, Homo sapiens, UniProt Q12809)", "note": "Compare with care: the assays were run in different laboratories."}
{"Compound": "C[C@@H](Cn1ccc(-c2ccc(C#N)c(Cl)c2)n1)NC(=O)c1cc([C@@H](C)O)[nH]n1", "target": "UGT2B7", "assay": "enzyme activity, inhibitor", "system": "human, liver microsomes", "quantity": "IC50", "result": "> 100 µM"}
{"Compound": "CNC(=O)[C@@]12C[C@@H]1[C@@H](n1cnc3c(NCCc4ccc(O)c(OC)c4)nc(C#Cc4ccco4)nc31)[C@H](O)[C@@H]2O", "target": "KCNH2", "assay": "ion current, inhibitor", "conditions": "10 µM", "quantity": "inhibition", "result": "> 50%"}
{"Compound": "CON=C(N)c1ccc(-c2ccc(-c3ccc(C(N)=NOC)cc3)o2)cc1", "target": "Cytochrome P450 4F2 (Homo sapiens, UniProt P78329)", "assay": "enzyme activity, substrate", "quantity": "Km", "result": "0.7 µM"}
{"Compound": "C=C1CC[C@@H]2[C@](C)(CO[C@@H]3O[C@H](CO)[C@@H](O)[C@H](O)[C@H]3O)CCC[C@@]2(C)[C@@H]1CCC1=CCOC1=O", "target": "UGT2B7", "assay": "enzyme activity, inhibitor", "conditions": "100 µM, pH 7.4", "quantity": "inhibition", "result": "42%"}
{"Compound": "CC(=O)c1cc(C(=O)N[C@@H](C)Cn2ccc(-c3ccc(C#N)c(Cl)c3)n2)[nH]n1", "target": "UGT2B7", "assay": "enzyme activity, inhibitor", "system": "human, liver microsomes", "quantity": "IC50", "result": "> 50 µM"}
{"Compound": "CC(C)=CCCC(C)c1ccc(C)cc1 (centres unmarked)", "target": "UGT2B7", "assay": "enzyme activity, inhibitor", "quantity": "IC50", "result": "> 200 µM"}
{"Compound": "CN(CCC(=O)O)C(=O)c1ccc2c(c1)CC[C@@H]1[C@@H]2CC[C@]2(C)C(c3cncc(F)c3)=CC[C@@H]12", "target": "UGT2B7", "assay": "enzyme activity, inhibitor", "quantity": "IC50", "result": "> 30 µM"}
{"Compound": "O=C(Nc1cccc(C(F)(F)F)c1)N1CCN(c2cccc(C(F)(F)F)c2)CC1", "target": "KCNH2", "assay": "ion current, inhibitor, patch clamp", "system": "HEK293", "conditions": "10 µM", "quantity": "inhibition", "result": "85%"}
{"Compound": "C=C1CCC2C(C)(CO)C(=O)CCC2(C)C1CCC1=CCOC1=O (centres unmarked)", "target": "UGT2B7", "assay": "enzyme activity, inhibitor", "quantity": "Ki", "result": "4.2 µM"}
{"Compound": "O=c1c2ccccc2c(Cc2ccc(Cl)cc2)nn1C1CCCNCC1 (centres unmarked)", "target": "KCNH2", "assay": "ion current, inhibitor, patch clamp", "system": "HEK293", "conditions": "10 µM", "quantity": "inhibition", "result": "97%"}
{"Compound": "C=C1CC[C@@H]2[C@](C)(CO)[C@H](O)CC[C@@]2(C)[C@@H]1CCC1=CCOC1=O", "target": "UGT2B7", "assay": "enzyme activity, inhibitor", "conditions": "100 µM, pH 7.4", "quantity": "inhibition", "result": "95%"}
